We go through two compounds from publication PMC6133075 (European Journal of Drug Metabolism and Pharmacokinetics, 2018).

“And” between values parts separate entries of the source, which are not always exact repeats. Equal entries are not always repeated. Where two headings read alike, the source gives them in different places.

Series [1] is classed as in vivo, Wistar rats. Particulars: for mean Ke/p (RBC/plasma partition coefficient): mean (± SD) of all 12 rats, 1 and 4 h after i.p. treosulfan 500 mg/kg; for Cp: plasma; for Ce: red blood cells. Summed up:
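Wistar rats, 10 weeks old (6 male, 6 female), received a single i.p. bolus of 500 mg/kg in sterile water (10 mL/kg), with ketamine/xylazine anaesthesia. K2EDTA cardiac blood was taken at 1 or 4 h and spun at 3645×g for 5 min at 20 °C. Plasma and RBC were acidified with citric acid; RBC were lysed by three freeze–thaw cycles. HPLC–MS/MS used codeine as internal standard. Ke/p = Ce/Cp.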

Series [2] is classed as in vitro ADME, rat. Particulars: three freeze-thaw cycles, n = 3, range of means over QC levels. Summed up:
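Freeze–thaw stability of quality-control samples prepared by spiking drug-free rat plasma and drug-free RBC lysate (from three freeze–thaw cycles) at treosulfan 5.5, 55 and 800 μM and S,S-EBDM 9.4 and 94 μM. Samples were processed like study samples and assayed by HPLC–MS/MS. Stability was taken as the final/initial concentration ratio and reported as the range of means across QC levels.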

For series [3] the following is noted: treosulfan to S,S-EBDM; S,S-EBDM to (2S,3S)-1,2:3,4-diepoxybutane; cited from earlier work.
For series [4] the following is noted: rat plasma; cited from earlier work.
The conditions of series [5]: rat lungs; cited from earlier work.
The mark [6] stands for this setting: individual female rats, 1 h after i.p. bolus treosulfan 500 mg/kg.
Where [7] appears, read: individual female rats, 4 h after i.p. bolus treosulfan 500 mg/kg.
Where [8] appears, read: individual male rats, 1 h after i.p. bolus treosulfan 500 mg/kg.
Where [9] appears, read: individual male rats, 4 h after i.p. bolus treosulfan 500 mg/kg.

Take `CS(=O)(=O)OC[C@H](O)[C@@H]1CO1` [S,S-EBDM, (2S,3S)-1,2-epoxy-3,4-butanediol 4-methanesulfonate]: the “mean Ke/p (RBC/plasma partition coefficient)” value in series [1] is 0.60 ± 0.09. Further, the Cp in series [1] (setting [6]) is 64 µM and 22 µM; in series [1] (setting [7]), 5.6 µM and 6.2 µM; in series [1] (setting [8]) it was 58 µM and 61 µM and 3.6 µM; in series [1] (setting [9]), 8.4 µM and 5.5 µM. In addition, the Ce in series [1] (setting [8]) was 36 µM and 34 µM and 2.1 µM; in series [1] (setting [9]) it was 6.7 µM and 3.5 µM. Besides, the figures for the “Stability (final/initial concentration)” value in series [2] (rat RBC lysate) and in series [2] (rat plasma) were 86.7–89.8% and 88.3–89.4%, respectively. For the same compound, the “t1/2 of nonenzymatic epoxidation” value in series [3] was 3.4 h. Also, the unbound fraction in series [4] is ≥ 0.94. Besides, the tissue-to-plasma concentration ratio in series [5] is recorded as ~0.6.
For the compound `CS(=O)(=O)OC[C@H](O)[C@@H](O)COS(C)(=O)=O` [Treosulfan], the “mean Ke/p (RBC/plasma partition coefficient)” value in series [1] came to 0.74 ± 0.12. The Cp is 1164 µM and 300 µM and 349 µM in series [1] (setting [6]); 113 µM and 83 µM in series [1] (setting [7]); 943 µM and 1189 µM and 28.8 µM in series [1] (setting [8]); 112 µM and 120 µM and 30 µM in series [1] (setting [9]). Moreover, the Ce in series [1] (setting [8]) is 704 µM and 779 µM and 24.2 µM; in series [1] (setting [9]), 94 µM and 87 µM and 26 µM. Besides, the “Stability (final/initial concentration)” value is recorded as 85.8–104.8% in series [2] (rat RBC lysate) and 90.7–108.8% in series [2] (rat plasma). Further, the “t1/2 of nonenzymatic epoxidation” value in series [3] was 1.5 h. Moreover, the unbound fraction in series [4] was ≥ 0.94. Moreover, the tissue-to-plasma concentration ratio result in series [5] is reported as “about 0.8”.
